High-throughput results (PubChem BioAssay)
Most compounds without a hit are left out; they make up all but 2.3% or so of the library.
TRPC4 agonist: opens the mouse TRPC4 cation channel. B-score at 10 µM. HEK293 TRPC4beta/mu-opioid, Fluo4 calcium fluorescence; hits give high values. Q9QUQ5. AID 2237. 0.49% of 310,000 active;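 active = B-score above 5 SD of library B-scores, and initial fluorescence ratio not above library mean plus 5 SD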;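 note: positive B-score marks a calcium rise read as TRPC4 activation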
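Assay system: HEK293 cells stably co-expressing mouse TRPC4beta and mu-opioid receptor / Timing: Fluo4 dye loading 45 min at room temperature, 110 s recording / Signal: Fluo4 calcium-sensitive dye fluorescence, kinetic, 1 Hz baseline / Read-out: integrated baseline-normalised fluorescence ratio, converted to per-well B score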
TRPC6 act: mouse TRPC6 channel activation. 0.13% of 310,000 active. HEK293-TRPC6 membrane potential dye fluorescence; hits give high values. B-score at 10 µM. AID 2550;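 active = B-score of the integrated fluorescence ratio above library mean plus 3 SD, and starting fluorescence ratio within library mean plus 5 SD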;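 note: higher score means more depolarization so channel activation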
TRPC4 inh: blocks the mouse TRPC4 cation channel | Q9QUQ5 | HEK293 TRPC4beta/mu-opioid, DAMGO-evoked Fluo4 calcium flux; hits give low values | B-score at 10 µM | 0.39% of 300,000 active;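 active = B-score over 3 SD under the library average, no early fluorescence shift, positive overall ratio signal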
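test system = HEK293 cells with stable TRPC4beta plus mu-opioid receptor expression | detection = Fluo4 Ca2+ flux fluorescence | read-out = integrated fluorescence ratio relative to baseline, converted to per-well B score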
TRPC6 inh: blocks the mouse TRPC6 cation channel | HEK293-TRPC6, membrane potential dye, ACh-evoked depolarization; hits give low values | B-score at 10 µM | 1.1% of 310,000 active;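 active = B-score under library mean minus 3 SD, initial fluorescence not abnormally high, positive integrated signal ratio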;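 note: B-score derived from integrated fluorescence ratio over the kinetic read; more negative B-score means stronger inhibition of depolarization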
TRPC4 potent: allosteric potentiators of mouse TRPC4 channel; AID 2227; HEK293 TRPC4beta/mu-opioid, DAMGO EC20, Fluo-4 Ca2+ flux; hits give high values; 0.42% of 310,000 active; B-score at 10 µM; Q9QUQ5;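 active = B-score of calcium response area above 5 SD of library B-scores, with initial fluorescence ratio within 5 SD of library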;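 note: B-score of integrated fluorescence ratio over time as area under calcium response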
HEK293 MPD ctr: parental HEK293 nonspecific activity of TRPC6 modulators | shares compounds with TRPC6 inh | membrane potential dye fluorescence | membrane potential signal change, % at 10 µM | 51% of 2,400 active;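 active = membrane potential signal moves up or down beyond 5 SD from buffer-only wells, on both duplicate plates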
HEK293 MPD ctr 2: second check of TRPC6 modulator effects in parental HEK293 cells. shares compounds with TRPC6 inh. membrane potential dye fluorescence; after compound, maximal acetylcholine stimulation. inhibition, % at 10 µM. 14% of 2,400 active;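 active = membrane potential signal drops by more than 5 SD from the mean control signal, in both duplicate plates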;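 note: plate controls were acetylcholine ECmax control wells for no effect and buffer only wells for full effect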
TRPC4 ctr mod: mouse TRPC4 off-target activity of TRPC6 modulators; shares compounds with TRPC6 inh; HEK293 TRPC4/mu-opioid, membrane potential fluorescence; percent change from control (negative = decrease, positive = increase), % at 10 µM; 69% of 2,400 active; AID 488927;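 active = membrane potential signal moved up or down beyond 5 SD of buffer control wells, in both duplicate plates, actives on both sides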;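 note: plate controls were assay buffer wells for no effect and DAMGO maximal-effect wells for full effect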
TRPC4/MOR inh 2: second check of whether TRPC6 modulators also affect mouse TRPC4; HEK293 TRPC4/mu-opioid, membrane potential dye fluorescence; stimulated with maximal-effect DAMGO; shares compounds with TRPC6 inh; 55% of 2,400 active; inhibition, % at 10 µM;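 active = drop in membrane potential signal beyond 5 SD of the control wells in both duplicate plates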;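 note: TRPC4 counter screen for TRPC6 hits run under conditions tuned for TRPC6 not TRPC4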
TRPC6 block conf: mouse TRPC6 inhibitor confirmation; shares compounds with TRPC6 inh; HEK293-TRPC6, membrane potential dye, ACh-evoked depolarization; inhibition, % at 10 µM; 43% of 3,300 active;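 active = fluorescence ratio falls more than 5 SD below the full-stimulation control mean, in both duplicate runs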;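 note: integrated fluorescence ratio of peak minus minimum over baseline after agonist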
TRPC6 act confirm: mouse TRPC6 activator confirmation. shares compounds with TRPC6 inh. HEK293-TRPC6 membrane potential dye fluorescence, FDSS. activation, % at 10 µM. 11% of 2,800 active. AID 488961;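 active = ratio signal rise beyond 5 SD above unstimulated control wells' mean, seen in both duplicate runs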;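 note: plate controls were buffer EC0 wells for no effect and acetylcholine ECmax response for full effect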
Active calls of the source: *.

How did Cc1ccccc1NC(C)C(=O)N/N=C/c1ccccc1OCc1cccc(Br)c1 (stereo not given) do in these assays?
TRPC4 agonist: inactive; TRPC6 act: inactive; TRPC4 inh: inactive; TRPC6 inh: -5.2*; TRPC4 potent: inactive; HEK293 MPD ctr: inactive; HEK293 MPD ctr 2: inactive; TRPC4 ctr mod: inactive; TRPC4/MOR inh 2: inactive; TRPC6 block conf: inactive; TRPC6 act confirm: inactive

What do the screens show for `CN1CCC(OC(=O)c2cc3cc(Br)ccc3oc2=O)CC1`?
TRPC4 agonist: inactive; TRPC6 act: inactive; TRPC4 inh: inactive; TRPC6 inh: inactive; TRPC4 potent: inactive

What do the screens show for `O=C(Nc1ccccc1C(=O)N1CCCCCC1)c1cccc([N+](=O)[O-])c1`?
TRPC4 agonist: inactive; TRPC6 act: inactive; TRPC4 inh: inactive; TRPC6 inh: inactive; TRPC4 potent: inactive

How did CSc1nc(C)c(C(=O)C[n+]2ccccc2)cc1C#N do in these assays?
TRPC4 agonist: inactive; TRPC6 act: inactive; TRPC4 inh: inactive; TRPC6 inh: inactive; TRPC4 potent: inactive

What do the screens show for `CCc1ccc(NC(=O)Cn2nnc(C(=O)NCc3ccco3)c2N)cc1`?
TRPC4 agonist: inactive; TRPC6 act: inactive; TRPC4 inh: inactive; TRPC6 inh: inactive; TRPC4 potent: inactive

Results for COc1ccc(-c2c[n+](CC(=O)OC3CC(C)CCC3C(C)C)c3n2CCC3)cc1 (stereo not given) ?
TRPC4 agonist: inactive; TRPC6 act: inactive; TRPC4 inh: inactive; TRPC6 inh: -6.1*; TRPC4 potent: inactive; HEK293 MPD ctr: 162%*; HEK293 MPD ctr 2: inactive; TRPC4 ctr mod: 28%*; TRPC4/MOR inh 2: inactive; TRPC6 block conf: 55%*

What do the screens show for `O=C1N/C(=N\S(=O)(=O)c2ccccc2)S/C1=C\c1cc([N+](=O)[O-])ccc1O`?
TRPC4 agonist: inactive; TRPC6 act: 27*; TRPC4 inh: inactive; TRPC6 inh: inactive; TRPC4 potent: inactive; HEK293 MPD ctr: 249%*; HEK293 MPD ctr 2: inactive; TRPC4 ctr mod: 46%*; TRPC4/MOR inh 2: inactive; TRPC6 block conf: inactive; TRPC6 act confirm: 160%*

How did CCN(CC)CCN(Cc1cc2cc3c(cc2[nH]c1=O)OCO3)C(=S)NCc1ccco1 do in these assays?
TRPC4 agonist: inactive; TRPC6 act: inactive; TRPC4 inh: inactive; TRPC6 inh: -5.5*; TRPC4 potent: inactive; HEK293 MPD ctr: inactive; HEK293 MPD ctr 2: inactive; TRPC4 ctr mod: inactive; TRPC4/MOR inh 2: 58%*; TRPC6 block conf: inactive

Results for CCCn1c(N2CCN(Cc3ccc(Cl)cc3)CC2)nc2ccccc21 ?
TRPC4 agonist: inactive; TRPC6 act: inactive; TRPC4 inh: inactive; TRPC6 inh: inactive; TRPC4 potent: inactive
